Converted amounts (≈) assume the structure as drawn.
Columns and labels:
Type in all cases: functional
[1] = system: Mycolicibacterium smegmatis; assay: Antimicrobial activity against Mycobacterium smegmatis by broth microdilution assay
Summary of the method: (§1)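 Strains were L. plantarum ATCC 14917, precultured in TSB, and M. smegmatis ATCC 607, precultured in Middlebrook 7H9. Inocula were diluted with buffered saline gelatin to McFarland No. 1. Twofold dilutions of compound in aqueous triethanolamine were made in 1/10-strength BHI broth + 0.2% sucrose and mixed with an equal volume of inoculum. Plates were incubated at 30 °C and scored visually for turbidity on day 4. MIC was determined in triplicate.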

Saccharomyces cerevisiae = assay: Antimicrobial activity against Saccharomyces cerevisiae by broth microdilution assay
Summary of the method: (§2)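 Compounds were dissolved in aqueous triethanolamine (stock pH 8–9) and serially diluted twofold in 1/10-strength BHI broth + 0.2% sucrose. Inocula were adjusted with buffered saline gelatin to McFarland No. 1; for A. niger, spores were scraped from PDA. Plates were incubated at 30 °C and turbidity was scored visually on day 4. MIC, run in triplicate, was the lowest concentration giving a prominent visible decrease in turbidity.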

Escherichia coli = assay: Antimicrobial activity against Escherichia coli by broth microdilution assay
Summary of the method: (§3)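 Strains were E. coli strain C (ATCC 13706) and K. pneumoniae ATCC 4352, grown from a single colony in 1/10-strength BHI broth + 0.2% sucrose and adjusted with buffered saline gelatin to McFarland No. 1. Twofold dilution series of compound in triethanolamine/water used doubled medium and inoculum volumes. Plates were incubated at 37 °C and turbidity was scored visually on day 7. MIC, run in triplicate, was the lowest concentration giving a prominent visible turbidity decrease.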

Staphylococcus aureus [2] = assay: Antimicrobial activity against Staphylococcus aureus by broth microdilution assay
Summary of the method: (§4)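 Twofold dilution series of amphiphile (dissolved in aqueous triethanolamine, pH 8–9) in 1/10-strength Brain Heart Infusion Broth with 0.2% sucrose. Inoculum from a single-colony broth culture, diluted with buffered saline gelatin to No. 1 McFarland turbidity. Incubated at 30 °C; turbidity scored visually on day 4. MIC = lowest concentration giving a prominent visible decrease in turbidity; triplicate.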

Candida albicans = assay: Antimicrobial activity against Candida albicans by broth microdilution assay; summary of the method: as §2
Micrococcus luteus = assay: Antimicrobial activity against Micrococcus luteus by broth microdilution assay; summary of the method: as §2
Klebsiella pneumoniae = assay: Antimicrobial activity against Klebsiella pneumoniae by broth microdilution assay; summary of the method: as §3
[3] = system: Lactiplantibacillus plantarum; assay: Antimicrobial activity against Lactobacillus plantarum by broth microdilution assay; summary of the method: as §1
Cryptococcus neoformans = assay: Antimicrobial activity against Cryptococcus neoformans by broth microdilution assay; summary of the method: as §2
Aspergillus niger = assay: Antimicrobial activity against Aspergillus niger by broth microdilution assay; summary of the method: as §2
Staphylococcus aureus [4] = assay: Antimicrobial activity against methicillin-resistant Staphylococcus aureus by broth microdilution assay; summary of the method: as §4

Row | Compound | MIC [1] [µM] | MIC (Saccharomyces cerevisiae) [µM] | MIC (Escherichia coli) [µM] | MIC (Staphylococcus aureus [2]) [µM] | MIC (Candida albicans) [µM] | MIC (Micrococcus luteus) [µM] | MIC (Klebsiella pneumoniae) [µM] | MIC [3] [µM] | MIC (Cryptococcus neoformans) [µM] | MIC (Aspergillus niger) [µM] | MIC (Staphylococcus aureus [4]) [µM]
1 | CCCCCCCCCCCC(CCCCCCCCCCC)NC(=O)NC(CCC(=O)O)(CCC(=O)O)CCC(=O)O | 640 (≈ 392 µg/mL) | 1300 (≈ 797 µg/mL) | 2500 (≈ 1530 µg/mL) | > 10000 | > 10000 | > 10000 | > 10000 | 10000 (≈ 6130 µg/mL) | 7.2 (≈ 4.41 µg/mL) | 10000 (≈ 6130 µg/mL) | 
2 | CCCCCCCCN(CCCCCCCC)C(=O)NC(CCC(=O)O)(CCC(=O)O)CCC(=O)O | 1500 (≈ 772 µg/mL) | 380 (≈ 196 µg/mL) | 760 (≈ 391 µg/mL) | > 12000 | 190 (≈ 97.8 µg/mL) | 3000 (≈ 1540 µg/mL) | > 1100 | 1500 (≈ 772 µg/mL) | 550 (≈ 283 µg/mL) | 380 (≈ 196 µg/mL) | 3000 (≈ 1540 µg/mL)
3 | CCCCCCCCCN(CCCCCCCCC)C(=O)NC(CCC(=O)O)(CCC(=O)O)CCC(=O)O | 1400 (≈ 760 µg/mL) | 720 (≈ 391 µg/mL) | 1400 (≈ 760 µg/mL) | > 12000 | > 12000 | 12000 (≈ 6510 µg/mL) | > 1000 | 12000 (≈ 6510 µg/mL) | 260 (≈ 141 µg/mL) | 5800 (≈ 3150 µg/mL) | 12000 (≈ 6510 µg/mL)
4 | CCCCCCCCCCN(CCCCCCCCCC)C(=O)NC(CCC(=O)O)(CCC(=O)O)CCC(=O)O | 680 (≈ 388 µg/mL) | 2700 (≈ 1540 µg/mL) | 2700 (≈ 1540 µg/mL) | > 11000 | > 11000 | 11000 (≈ 6280 µg/mL) | > 1000 | 11000 (≈ 6280 µg/mL) | 62 (≈ 35.4 µg/mL) | 11000 (≈ 6280 µg/mL) | 11000 (≈ 6280 µg/mL)
5 | CCCCCCCCCC(CCCCCCCCC)NC(=O)NC(CCC(=O)O)(CCC(=O)O)CCC(=O)O | 350 (≈ 195 µg/mL) | 2800 (≈ 1560 µg/mL) | 350 (≈ 195 µg/mL) |  | > 11000 | > 11000 | > 11000 | 5600 (≈ 3120 µg/mL) | 64 (≈ 35.6 µg/mL) | 2800 (≈ 1560 µg/mL) | 
6 | CCCCCCCCCCC(CCCCCCCCCC)NC(=O)NC(CCC(=O)O)(CCC(=O)O)CCC(=O)O | 330 (≈ 193 µg/mL) | 2700 (≈ 1580 µg/mL) | 2700 (≈ 1580 µg/mL) |  | > 11000 | > 11000 | > 11000 | 5300 (≈ 3100 µg/mL) | 15 (≈ 8.77 µg/mL) | 11000 (≈ 6430 µg/mL) | 
7 | CCCCCCCCCCCCCCCCCCNC(=O)NC(CCC(=O)O)(CCC(=O)O)CCC(=O)O | 33 (≈ 17.9 µg/mL) | 130 (≈ 70.6 µg/mL) | 130 (≈ 70.6 µg/mL) | 1400 (≈ 760 µg/mL) | 1400 (≈ 760 µg/mL) | > 12000 | 260 (≈ 141 µg/mL) | 1400 (≈ 760 µg/mL) | 90 (≈ 48.8 µg/mL) | 1400 (≈ 760 µg/mL) | 720 (≈ 391 µg/mL)
8 | CCCCCCCCCCCCCCCCCCCCCCNC(=O)NC(CCC(=O)O)(CCC(=O)O)CCC(=O)O | 120 (≈ 71.9 µg/mL) | 30 (≈ 18 µg/mL) | 120 (≈ 71.9 µg/mL) | 1300 (≈ 779 µg/mL) | 2600 (≈ 1560 µg/mL) | > 10000 | 470 (≈ 281 µg/mL) | 950 (≈ 569 µg/mL) | 5200 (≈ 3110 µg/mL) | 5200 (≈ 3110 µg/mL) | 1300 (≈ 779 µg/mL)
9 | CCCCCCCN(CCCCCCC)C(=O)NC(CCC(=O)O)(CCC(=O)O)CCC(=O)O | 3200 (≈ 1560 µg/mL) | 800 (≈ 389 µg/mL) | 3200 (≈ 1560 µg/mL) | > 13000 | 1600 (≈ 779 µg/mL) | 6400 (≈ 3110 µg/mL) | > 1200 | 6400 (≈ 3110 µg/mL) | 1200 (≈ 584 µg/mL) | 800 (≈ 389 µg/mL) | 3200 (≈ 1560 µg/mL)
10 | CCCCCCCCCCCCCCCCNC(=O)NC(CCC(=O)O)(CCC(=O)O)CCC(=O)O | 140 (≈ 72.1 µg/mL) | 550 (≈ 283 µg/mL) | 140 (≈ 72.1 µg/mL) | 760 (≈ 391 µg/mL) | 47 (≈ 24.2 µg/mL) | > 12000 | 280 (≈ 144 µg/mL) | 6100 (≈ 3140 µg/mL) | 47 (≈ 24.2 µg/mL) | 3000 (≈ 1540 µg/mL) | 6100 (≈ 3140 µg/mL)
11 | CCCCCCCCCCCCC(CCCCCCCCCCCC)NC(=O)NC(CCC(=O)O)(CCC(=O)O)CCC(=O)O | 1200 (≈ 769 µg/mL) | 610 (≈ 391 µg/mL) | 2400 (≈ 1540 µg/mL) | > 9800 | > 9800 | > 9800 | > 9800 | 9800 (≈ 6280 µg/mL) | 6.9 (≈ 4.42 µg/mL) | 9800 (≈ 6280 µg/mL) | 
12 | CCCCCCCCCCCCCCCCCCCCNC(=O)NC(CCC(=O)O)(CCC(=O)O)CCC(=O)O | 62 (≈ 35.4 µg/mL) | 120 (≈ 68.5 µg/mL) | 62 (≈ 35.4 µg/mL) | 1400 (≈ 799 µg/mL) | 2700 (≈ 1540 µg/mL) | > 11000 | 250 (≈ 143 µg/mL) | 1400 (≈ 799 µg/mL) | 2700 (≈ 1540 µg/mL) | 680 (≈ 388 µg/mL) | 1400 (≈ 799 µg/mL)
13 | CCCCCCCCCCCN(CCCCCCCCCCC)C(=O)NC(CCC(=O)O)(CCC(=O)O)CCC(=O)O | 650 (≈ 389 µg/mL) | 5200 (≈ 3110 µg/mL) | 2600 (≈ 1560 µg/mL) | > 10000 | > 10000 | 10000 (≈ 5990 µg/mL) | > 950 | 10000 (≈ 5990 µg/mL) | > 950 | 10000 (≈ 5990 µg/mL) | 10000 (≈ 5990 µg/mL)
14 | CCCCCCCC(CCCCCCC)NC(=O)NC(CCC(=O)O)(CCC(=O)O)CCC(=O)O | 3100 (≈ 1550 µg/mL) | 6200 (≈ 3100 µg/mL) | 3100 (≈ 1550 µg/mL) |  | 3100 (≈ 1550 µg/mL) | > 12000 | > 12000 | 6200 (≈ 3100 µg/mL) | 1100 (≈ 551 µg/mL) | 6200 (≈ 3100 µg/mL) | 
15 | CCCCCCCCC(CCCCCCCC)NC(=O)NC(CCC(=O)O)(CCC(=O)O)CCC(=O)O | 1500 (≈ 793 µg/mL) | 3000 (≈ 1590 µg/mL) | 1500 (≈ 793 µg/mL) |  | 740 (≈ 391 µg/mL) | > 12000 | > 12000 | 5900 (≈ 3120 µg/mL) | 270 (≈ 143 µg/mL) | 5900 (≈ 3120 µg/mL) | 
16 | CCCCCCCCCCCCCCNC(=O)NC(CCC(=O)O)(CCC(=O)O)CCC(=O)O | 580 (≈ 282 µg/mL) | 580 (≈ 282 µg/mL) | 290 (≈ 141 µg/mL) | 6400 (≈ 3110 µg/mL) | 1600 (≈ 779 µg/mL) | > 13000 | 290 (≈ 141 µg/mL) | 6400 (≈ 3110 µg/mL) | 1600 (≈ 779 µg/mL) | 6400 (≈ 3110 µg/mL) | 6400 (≈ 3110 µg/mL)

From ChEMBL document CHEMBL1147951, “Synthesis and antimicrobial activity of symmetrical two-tailed dendritic tricarboxylato amphiphiles” (2007)
